# Reference: PubChem BioAssay AID489030 (Sanford-Burnham Center for Chemical Genomics, 2010)
# The whole screen tested about 330,000 compounds, of which about 2,400 (0.73%) were called active. This is one part of a sample in which actives are shown more often than they occur. Values without a mark were called inactive. The calls were made as follows: active = inhibition of at least 40% at 20 µM; inactive = the rest.
# Target: Apoptotic protease-activating factor 1 (Homo sapiens) (UniProt O14727)
# Sequence (O14727 whole entry, looked up): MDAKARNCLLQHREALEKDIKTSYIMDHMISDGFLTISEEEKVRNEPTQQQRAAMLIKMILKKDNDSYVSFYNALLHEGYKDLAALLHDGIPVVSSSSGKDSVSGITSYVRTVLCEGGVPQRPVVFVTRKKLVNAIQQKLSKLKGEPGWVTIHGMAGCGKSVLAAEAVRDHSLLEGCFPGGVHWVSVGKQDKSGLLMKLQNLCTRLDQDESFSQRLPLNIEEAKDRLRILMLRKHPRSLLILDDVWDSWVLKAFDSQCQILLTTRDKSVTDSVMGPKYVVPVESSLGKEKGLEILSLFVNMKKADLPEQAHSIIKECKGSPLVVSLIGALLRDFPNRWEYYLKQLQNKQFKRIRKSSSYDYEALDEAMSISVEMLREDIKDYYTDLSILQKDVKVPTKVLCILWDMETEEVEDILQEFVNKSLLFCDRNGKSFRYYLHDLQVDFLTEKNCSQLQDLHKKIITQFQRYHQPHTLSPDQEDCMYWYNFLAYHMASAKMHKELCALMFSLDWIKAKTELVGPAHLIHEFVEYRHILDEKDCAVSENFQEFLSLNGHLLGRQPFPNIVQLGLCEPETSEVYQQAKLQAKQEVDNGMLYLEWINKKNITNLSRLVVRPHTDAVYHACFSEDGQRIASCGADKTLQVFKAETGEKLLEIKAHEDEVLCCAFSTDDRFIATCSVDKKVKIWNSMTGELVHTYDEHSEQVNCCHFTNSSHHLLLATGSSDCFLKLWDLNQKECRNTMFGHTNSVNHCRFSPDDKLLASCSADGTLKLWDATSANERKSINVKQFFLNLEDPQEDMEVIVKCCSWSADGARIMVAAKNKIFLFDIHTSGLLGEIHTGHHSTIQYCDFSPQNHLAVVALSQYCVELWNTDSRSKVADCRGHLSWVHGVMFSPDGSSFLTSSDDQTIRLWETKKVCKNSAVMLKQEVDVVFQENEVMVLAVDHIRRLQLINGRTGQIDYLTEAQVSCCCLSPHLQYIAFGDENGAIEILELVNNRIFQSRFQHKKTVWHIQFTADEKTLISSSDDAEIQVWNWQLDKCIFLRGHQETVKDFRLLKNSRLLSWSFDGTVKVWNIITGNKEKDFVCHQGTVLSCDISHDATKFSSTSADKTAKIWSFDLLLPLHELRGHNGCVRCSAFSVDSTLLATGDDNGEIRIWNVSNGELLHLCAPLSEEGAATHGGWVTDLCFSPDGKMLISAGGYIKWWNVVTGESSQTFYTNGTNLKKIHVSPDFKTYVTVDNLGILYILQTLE
# Test: inhibitors of human Apaf-1 apoptosome, primary screen, biochemical, DEVD-Rh110 fluorescence, uHTS (AID 489030);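 also: plate controls were DMSO wells for no effect and DEVD-CHO caspase inhibitor wells for full effect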
# Settings: reconstituted apoptosome caspase-3 activity, at 20 µM, hits give high values
# How it was run: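 Material: cell-free apoptosome with Apaf-1, procaspase-3 and caspase-9; Buffer or medium: Hepes pH 7.5 with detergent and BSA; Reagent: cytochrome c trigger plus (Z-DEVD)2-Rh110 caspase-3 substrate; Times: compound with Apaf-1, dATP, procaspase-3 30 min, then 50 min reaction, room temperature; Technique: Rh110 fluorescence intensity.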
row,Structure (SMILES),inhibition
1,Cc1ccc(S(=O)(=O)C(C#N)c2nc3ccccc3nc2N2CCCC2)cc1C (stereo unspecified),60% (active)
2,CC(C)CC[n+]1ccn(C2=C([O-])c3ccccc3C(=O)/C2=N\S(=O)(=O)c2ccccc2)c1,55.3% (active)
3,CCOC(=O)N1CCC(NC(=O)C(C)n2c3ccccc3c3cnn(C)c(=O)c32)CC1 (stereo unspecified),44.6% (active)
4,c1ccc2c(CCN3CCNC[C@H]3Cc3cccc4ccccc34)cccc2c1,67% (active)
5,S=C(NCc1ccco1)NCc1ccccc1Cl,10.3%
6,CCN1C(=NCC(C)C)N[C@@H](CCc2ccccc2)[C@H](C(=O)NCC(C)C)[C@H]1C,4.1%
7,CCC(=O)c1ccc(OCC(=O)Nc2ccc(N3CCCCC3)cc2)cc1,-8.58%
8,CCOC(=O)N1CCC(NC(=O)CCc2ccccc2)CC1,-3.62%
9,NS(=O)(=O)c1ccc(N2C(=O)C3C4CC(C(Br)C4Br)C3C2=O)cc1 (stereo unspecified),4.73%
10,O=C1c2ccccc2-c2ncnc3c(N4CCOCC4)cc(N4CCOCC4)c1c23,11.8%
11,CCn1cc(CN2CCC(C(=O)Nc3cccc(-c4cccc(Cl)c4)c3)CC2)c(C)n1,40.5% (active)
12,Cc1ccc(NC(=O)c2oc3ccccc3c2C)c([N+](=O)[O-])c1,4.97%
13,NC(=O)c1ccc(-c2csnn2)cc1,-3.94%
14,CCCCN1C(=S)NC[C@@H]1C(C)CC (stereo partly specified),1.66%
15,O=C(c1snnc1-c1ccccc1)N1CCOCC1,-11.7%
16,O=C1NNC(c2ccccc2)=N/C1=C\c1ccc(Cl)cc1,50.6% (active)
17,O=C(Nc1cccc(Cl)c1Cl)c1ccccc1NC(=O)C1CC=CCC1C(=O)O (stereo unspecified),-3.06%
18,Cc1ccc2c(Cl)c(C(=O)NCCCn3ccnc3)sc2c1,10.1%
19,CCOc1c(Br)cc(/C=C2\C(=O)N(CCC#N)N=C2C)cc1OC,75.9% (active)
20,CC(C)Oc1ccc(Cc2n[nH]c(=S)n2Cc2ccccc2)cc1Cl,-15.3%
21,CN(C)CCCN(Cc1cc2cc3c(cc2[nH]c1=O)OCCO3)C(=O)NC1CCCCC1,2.55%

row,Structure (SMILES),inhibition
1,COc1ccccc1N1CCN(C(=O)CSc2ncnc3c2cnn3-c2ccc(C)c(C)c2)CC1,-2.97%
2,CC(=O)Nc1ccc(Nc2cc(C)nc(Nc3ccc(NC(C)=O)cc3)n2)cc1,46.2% (active)
3,CN(C)c1ccnc(Oc2ccc(F)cc2)c1C#N,-5.43%
4,CC(C)c1nc(SCC(=O)Nc2cccc(C(=O)O)c2)c2c3c(sc2n1)CCCC3,7.92%
5,Clc1ccc(CSc2nnc3c(n2)[nH]c2ccccc23)cc1,11.3%
6,CC(C)OCCCNC(=O)CN1C(=O)/C(=C/c2ccccc2F)Oc2ccccc21,11%
7,O=[N+]([O-])c1ccc(N(CCO)Cc2ccccc2)c([N+](=O)[O-])c1,5.52%
8,COC(=O)c1ccc(NC(=O)c2cc3c(CO)cnc(C)c3oc2=Nc2cccc(C(N)=O)c2)cc1,-28.9%
9,C#CCOCCOCCOCCNc1nc(N2CCN(C(=O)[C@H](C(C)C)n3cc(CCO)nn3)CC2)nc(N2CCN(C(=O)[C@H]([C@@H](C)CC)n3cc(CCCN=C(N)N)nn3)CC2)n1,0.78%
10,COC(=O)CN1C(C)=Nc2ccc(Br)cc2C1c1ccccc1 (stereo unspecified),4.57%
11,O=C(Nc1ccccc1Cl)NC1(C(=O)N2CCOCC2)CCCCC1,-1.88%
12,CCOc1ccc2[nH]c(=O)c(C(c3nnnn3CCOC)N3CCOCC3)cc2c1 (stereo unspecified),-3.2%
13,CCn1cc(CN2CCC(C(=O)Nc3cccc(-c4cccc(Cl)c4)c3)CC2)cn1,33.8%
14,CC(=O)n1c(C=Nc2ccccc2)c(O)c2ccccc21,5.41%
15,O=C(COc1ccccc1[N+](=O)[O-])N/N=C/c1ccc[nH]1,-17.6%
16,CCCc1c(C)nc2c(Br)cccc2c1Cl,-2.72%
17,Cc1occc1C(=O)N/N=C/c1ccc(-c2cccc([N+](=O)[O-])c2)o1,10.6%
18,CN(C)S(=O)(=O)c1ccc2oc(SCC(=O)Nc3ccccc3F)nc2c1,61.1% (active)
19,CC(C)c1ccc2oc(=O)cc(CN3CCN(Cc4ccccc4)CC3)c2c1,19.2%
20,C#CCOCCOCCOCCNc1nc(N2CCN(C(=O)Cn3cc(CCCCN)nn3)CC2)nc(N2CCN(C(=O)[C@H](CCCCN)n3cc(CCC(=O)O)nn3)CC2)n1,2.29%
21,C/C(=N\NC(=O)CSc1nc2ccccc2c(=O)n1-c1ccccc1C)c1cccs1,19.1%

row,Structure (SMILES),inhibition
1,COc1ccc(Cn2cccc(NC(=O)Nc3ccc(C#N)cc3)c2=O)cc1,-0.047%
2,CC(CN1CCOCC1)OC(=O)c1ccc(C(C)(C)C)cc1 (stereo unspecified),15.5%
3,CSc1ccc(CCNC(=O)C2CCN(c3nnc(-n4cccc4)s3)CC2)cc1,0.72%
4,COc1ccc(NC(=O)CCNS(=O)(=O)c2ccc3c(c2)c(=O)n(C)c(=O)n3C)cc1OC,-6.12%
5,COc1ccc(NS(=O)(=O)c2cccc3nsnc23)cc1Cl,-0.325%
6,CCN1C(=NCc2ccc(OC)cc2)N[C@@H](CCc2ccccc2)[C@H](C(=O)NCc2ccc(OC)cc2)[C@H]1C,40.4% (active)
7,CC(=O)N1N=C(c2ccncc2)OC1(Cc1ccccc1)Cc1ccccc1,3.9%
8,CCc1ccc(CN(C)C(=O)CCc2nnc(-c3ccc(-c4ccccc4)cc3)o2)nc1,12.9%
9,O=C(CS(=O)(=O)c1cn(Cc2cccc(F)c2)c2ccccc12)N1CCCCC1,18.4%
10,CCC(=O)Nc1c(S(=O)(=O)c2ccccc2)c2nc3ccccc3nc2n1Cc1ccccc1,49.2% (active)
11,CCc1ccc(CNC(=O)C2CCN(c3nnc(C)c4c(C)n(-c5ccc(C)cc5)nc34)CC2)cc1,42.3% (active)
12,OCCn1c(-c2ccccc2)csc1=Nc1ccccc1,16.7%
13,Cc1ccc2c(c1)C1CN(C)CCC1N2S(=O)(=O)c1cccc(F)c1 (stereo unspecified),1.11%
14,Cc1ccc(-c2ccc(/C=N/NC(=O)CN3CCOCC3)o2)cc1[N+](=O)[O-],73.9% (active)
15,C#CCOCCOCCOCCNc1nc(N2CCN(C(=O)[C@H](CCCCN)n3cc(CCC(=O)O)nn3)CC2)nc(N2CCN(C(=O)[C@H](CCCCN)n3cc(CC(C)O)nn3)CC2)n1 (stereo partly specified),-2.94%
16,Cc1cc(C)c(NC(=S)N2CCCC2C(=O)O)c(C)c1 (stereo unspecified),-0.801%
17,C#CCOCCOCCOCCNc1nc(N2CCN(C(=O)CCCCCCCCCCNC(=O)Cn3cc(CCCCCN)nn3)CC2)nc(N2CCN(C(=O)CCCCCCCCCCNC(=O)[C@H](CO)n3cc(CCCSC)nn3)CC2)n1,60.7% (active)
18,O=Cc1c(Cl)cccc1Cl,-4.79%
19,O=S(=O)(c1ccc(Br)cc1)N1CCC(c2nc3ccccc3[nH]2)CC1,6.06%
